≈ marks a conversion by molar mass, not a printed value. Positions of bridges follow the written chain, without caps; N, C: chain ends. Non-standard residues stand in square brackets, D forms with d. Residues, ends and D or L forms follow the SMILES beside them. *: point of attachment. Tetradecanoyl(3R-OH) = CCCCCCCCCCC[C@@H](O)CC(=O)*; Asp(3S-OH) = N[C@H](C(=O)O)[C@H](O)C(=O)O; Thr(4-Cl) = N[C@H](C(=O)O)[C@H](O)CCl; aThr = C[C@H](O)[C@H](N)C(=O)O; dDab = NCC[C@@H](N)C(=O)O; NHCH2CH2NMe2 = CN(C)CCN*; Dab = NCC[C@H](N)C(=O)O; Dhb = C/C=C(\N)C(=O)O; X1 = CCN(CC)CCN*; NHcPr = C1CC1N*
Key:
Aspergillus fumigatus = experiment: In vitro minimum inhibitory concentration (MIC) against Aspergillus fumigatus.; assay type: functional
Procedure, shortened: (§1)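 Tested against Candida albicans, Cryptococcus neoformans and Aspergillus fumigatus, with PSB as positive control. MIC is taken as the lowest drug concentration giving 90–100% inhibition of visible growth relative to drug-free controls.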

Candida albicans [1] = experiment: In vitro minimum inhibitory concentration (MIC) against Candida albicans.; assay type: functional; procedure, shortened: as §1
Cryptococcus neoformans = experiment: In vitro minimum inhibitory concentration (MIC) against Cryptococcus neoformans.; assay type: functional; procedure, shortened: as §1
Mus musculus [2] = experiment: Compound was dosed four times to outbred, male ICR mice and signs of irritation (erythema, swelling, discoloration, necrosis and tail loss) were observed in tail irritation test; Yes; assay type: ADME, organism-based; settings: in vivo
Candida albicans [3] = experiment: In vivo efficacy against murine Candidiasis dosed four times by intraperitoneal administration post-infection using Reed and Muench method.; assay type: functional; settings: ip
Procedure, shortened: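 Systemic candidiasis in mice, with PSB and amphotericin B as positive controls. Analogues were given at 20, 10 and 5 mg/kg, four doses at 0, 4, 24 and 48 post-infection. ED50 is the dose giving 50% survival relative to untreated infected animals, calculated by the Reed and Muench method.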

Mus musculus [4] = experiment: Toxicity at a dose of 100 mg/kg in mice; Death; settings: in vivo
Mus musculus [5] = experiment: Toxicity at a dose of 125 mg/kg in mice; Death; settings: in vivo
Mus musculus [6] = experiment: In vivo efficacy against murine Candidiasis dosed four times by intraperitoneal administration post-infection using Reed and Muench method; Toxic; assay type: functional, organism-based
Mus musculus [7] = experiment: In vivo efficacy against murine systemic Cryptococosis by intraperitoneal administration; assay type: functional; settings: ip
Procedure, shortened: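 Murine systemic cryptococcosis, ip dosing BID ×4 at 5.0, 1.25, 0.312 and 0.078 mg/kg. ED50 is the dose giving 50% survival relative to untreated infected animals.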

Mus musculus [8] = experiment: Survival extension of the mice against Aspergillosis infection at a dose of 1 mg/kg; assay type: functional
Procedure, shortened: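 Murine systemic aspergillosis model, ip. The analogue was given BID at 50, 10 and 1 mg/kg, and survival extension of infected animals was recorded.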

Mus musculus [9] = experiment: Toxicity at a dose of 75 mg/kg in mice; Death; settings: in vivo
Rattus norvegicus = experiment: Toxicity at a dose of 50 mg/kg in rats; Death; assay type: organism-based; set-up: dose 50 mg/kg; settings: in vivo
Mus musculus [10] = experiment: Survival extension of the mice against Aspergillosis infection at a dose of 20 mg/kg; assay type: functional

Row | SMILES | MIC (Aspergillus fumigatus) | MIC (Candida albicans [1]) | MIC (Cryptococcus neoformans) | Tail vein toxicity (Mus musculus [2]) | ED50 (Candida albicans [3]) | Toxicity (Mus musculus [4]) | Toxicity (Mus musculus [5]) | ED50 (Mus musculus [6]) | ED50 (Mus musculus [7]) | Survival extension (Mus musculus [8]) | Toxicity (Mus musculus [9]) | Toxicity (Rattus norvegicus) | Survival extension (Mus musculus [10])
1 | C/C=C1\NC(=O)[C@H]([C@H](C)O)NC(=O)[C@H](CCN)NC(=O)[C@H](CCCCN)NC(=O)[C@H](CC(N)=O)NC(=O)[C@@H](CCN)NC(=O)[C@@H](NC(=O)C[C@H](O)CCCCCCCCCCC)COC(=O)[C@H]([C@H](O)CCl)NC(=O)[C@H]([C@H](O)C(=O)O)NC1=O ({Tetradecanoyl(3R-OH)}-S[dDab]NK[Dab][aThr][Dhb][Asp(3S-OH)][Thr(4-Cl)]; ester 1-C) | 10 µg/mL (≈ 8.29 µM) | 2.5 µg/mL (≈ 2.07 µM) | < 0.01 µg/mL | Active | < 0.8 mg/kg |  |  |  |  |  |  |  | 
2 | C/C=C1\NC(=O)[C@H]([C@@H](C)O)NC(=O)[C@H](CCN)NC(=O)[C@H](CCCCN)NC(=O)[C@H](CC(=O)N[C@@H](CCCCN)C(=O)OC)NC(=O)[C@@H](CCN)NC(=O)[C@@H](NC(=O)C[C@H](O)CCCCCCCCCCC)COC(=O)[C@H]([C@H](O)CCl)NC(=O)[C@H]([C@H](O)C(=O)O)NC1=O | > 20 µg/mL | 1.25 µg/mL (≈ 0.926 µM) | < 0.01 µg/mL |  | < 5 mg/kg | Death | Death |  |  |  |  |  | 
3 | C/C=C1\NC(=O)[C@H]([C@H](C)O)NC(=O)[C@H](CCN)NC(=O)[C@H](CCCCN)NC(=O)[C@H](CC(=O)NCCCN(CC)CC)NC(=O)[C@@H](CCN)NC(=O)[C@@H](NC(=O)C[C@H](O)CCCCCCCCCCC)COC(=O)[C@H]([C@H](O)CCl)NC(=O)[C@H]([C@H](O)C(=O)O)NC1=O | > 20 µg/mL | 20 µg/mL (≈ 15.2 µM) | < 0.01 µg/mL | Active | < 4 mg/kg |  |  |  |  |  |  |  | 
4 | C/C=C1\NC(=O)[C@H]([C@H](C)O)NC(=O)[C@H](CCN)NC(=O)[C@H](CCCCN)NC(=O)[C@H](CC(=O)NCCCCCCC)NC(=O)[C@@H](CCN)NC(=O)[C@@H](NC(=O)C[C@H](O)CCCCCCCCCCC)COC(=O)[C@H]([C@H](O)CCl)NC(=O)[C@H]([C@H](O)C(=O)O)NC1=O | > 20 µg/mL | 20 µg/mL (≈ 15.3 µM) | 0.312 µg/mL (≈ 0.239 µM) |  |  |  |  | Toxic |  |  |  |  | 
5 | C/C=C1\NC(=O)[C@H]([C@H](C)O)NC(=O)[C@H](CCN)NC(=O)[C@H](CCCCN)NC(=O)[C@H](CC(=O)NCCC)NC(=O)[C@@H](CCN)NC(=O)[C@@H](NC(=O)C[C@H](O)CCCCCCCCCCC)COC(=O)[C@H]([C@H](O)CCl)NC(=O)[C@H]([C@H](O)C(=O)O)NC1=O | > 20 µg/mL | 1.25 µg/mL (≈ 1 µM) | 0.078 µg/mL (≈ 0.0625 µM) |  | 6 mg/kg | Death | Death |  |  |  |  |  | 
6 | C/C=C1\NC(=O)[C@H]([C@H](C)O)NC(=O)[C@H](CCN)NC(=O)[C@H](CCCCN)NC(=O)[C@H](CC(=O)NCCCC)NC(=O)[C@@H](CCN)NC(=O)[C@@H](NC(=O)C[C@H](O)CCCCCCCCCCC)COC(=O)[C@H]([C@H](O)CCl)NC(=O)[C@H]([C@H](O)C(=O)O)NC1=O | 20 µg/mL (≈ 15.8 µM) | 5 µg/mL (≈ 3.96 µM) | < 0.01 µg/mL |  | 5.9 mg/kg |  |  |  |  |  |  |  | 
7 | C/C=C1\NC(=O)[C@H]([C@H](C)O)NC(=O)[C@H](CCN)NC(=O)[C@H](CCCCN)NC(=O)[C@H](CC(=O)NCCN)NC(=O)[C@@H](CCN)NC(=O)[C@@H](NC(=O)C[C@H](O)CCCCCCCCCCC)COC(=O)[C@H]([C@H](O)CCl)NC(=O)[C@H]([C@H](O)C(=O)O)NC1=O | 5 µg/mL (≈ 4 µM) | 10 µg/mL (≈ 8 µM) | < 0.01 µg/mL | Active | < 5 mg/kg |  |  |  |  |  |  |  | 
8 | C/C=C1\NC(=O)[C@H]([C@H](C)O)NC(=O)[C@H](CCN)NC(=O)[C@H](CCCCN)NC(=O)[C@H](CC(=O)NC2CC2)NC(=O)[C@@H](CCN)NC(=O)[C@@H](NC(=O)C[C@H](O)CCCCCCCCCCC)COC(=O)[C@H]([C@H](O)CCl)NC(=O)[C@H]([C@H](O)C(=O)O)NC1=O ({Tetradecanoyl(3R-OH)}-S[dDab]D(NHcPr)K[Dab][aThr][Dhb][Asp(3S-OH)][Thr(4-Cl)]; ester 1-C) | 20 µg/mL (≈ 16 µM) | 0.156 µg/mL (≈ 0.125 µM) | < 0.01 µg/mL |  | < 5 mg/kg | Death | Death |  | 2.9 mg/kg | 29% |  |  | 
9 | C/C=C1\NC(=O)[C@H]([C@H](C)O)NC(=O)[C@H](CCN)NC(=O)[C@H](CCCCN)NC(=O)[C@H](CC(=O)NCCCCCCCCCC)NC(=O)[C@@H](CCN)NC(=O)[C@@H](NC(=O)C[C@H](O)CCCCCCCCCCC)COC(=O)[C@H]([C@H](O)CCl)NC(=O)[C@H]([C@H](O)C(=O)O)NC1=O | > 20 µg/mL | > 20 µg/mL | 1.25 µg/mL (≈ 0.928 µM) |  | > 20 mg/kg |  |  |  |  |  |  |  | 
10 | C/C=C1\NC(=O)[C@H]([C@H](C)O)NC(=O)[C@H](CCN)NC(=O)[C@H](CCCCN)NC(=O)[C@H](CC(=O)NCCN(C)C)NC(=O)[C@@H](CCN)NC(=O)[C@@H](NC(=O)C[C@H](O)CCCCCCCCCCC)COC(=O)[C@H]([C@H](O)CCl)NC(=O)[C@H]([C@H](O)C(=O)O)NC1=O ({Tetradecanoyl(3R-OH)}-S[dDab]D(NHCH2CH2NMe2)K[Dab][aThr][Dhb][Asp(3S-OH)][Thr(4-Cl)]; ester 1-C) | 5 µg/mL (≈ 3.91 µM) | 0.156 µg/mL (≈ 0.122 µM) | < 0.01 µg/mL |  | < 5 mg/kg | Death | Death |  | 2.5 mg/kg | 23% | Death |  | 
11 | C/C=C1\NC(=O)[C@H]([C@@H](C)O)NC(=O)[C@H](CCN)NC(=O)[C@H](CCCCN)NC(=O)[C@H](CC(=O)N[C@@H](CCCN=C(N)N)C(=O)OC)NC(=O)[C@@H](CCN)NC(=O)[C@@H](NC(=O)C[C@H](O)CCCCCCCCCCC)COC(=O)[C@H]([C@H](O)CCl)NC(=O)[C@H]([C@H](O)C(=O)O)NC1=O | > 20 µg/mL | 5 µg/mL (≈ 3.63 µM) | 0.01 µg/mL (≈ 0.00726 µM) |  | < 5 mg/kg |  |  |  |  |  |  |  | 
12 | C/C=C1\NC(=O)[C@H]([C@H](C)O)NC(=O)[C@H](CCN)NC(=O)[C@H](CCCCN)NC(=O)[C@H](CC(=O)NCCN(CC)CC)NC(=O)[C@@H](CCN)NC(=O)[C@@H](NC(=O)C[C@H](O)CCCCCCCCCCC)COC(=O)[C@H]([C@H](O)CCl)NC(=O)[C@H]([C@H](O)C(=O)O)NC1=O ({Tetradecanoyl(3R-OH)}-S[dDab]D(X1)K[Dab][aThr][Dhb][Asp(3S-OH)][Thr(4-Cl)]; ester 1-C) | 10 µg/mL (≈ 7.66 µM) | 10 µg/mL (≈ 7.66 µM) | < 0.01 µg/mL |  | 4.9 mg/kg |  |  |  |  |  |  |  | 
13 | C/C=C1\NC(=O)[C@H]([C@H](C)O)NC(=O)[C@H](CCN)NC(=O)[C@H](CCCCN)NC(=O)[C@H](CC(=O)O)NC(=O)[C@@H](CCN)NC(=O)[C@@H](NC(=O)C[C@H](O)CCCCCCCCCCC)COC(=O)[C@H]([C@H](O)CCl)NC(=O)[C@H]([C@H](O)C(=O)O)NC1=O [PSEUDOMYCIN B] ({Tetradecanoyl(3R-OH)}-S[dDab]DK[Dab][aThr][Dhb][Asp(3S-OH)][Thr(4-Cl)]; ester 1-C) | > 20 µg/mL | 0.625 µg/mL (≈ 0.517 µM) | 0.01 µg/mL (≈ 0.00828 µM) |  |  | Death | Death |  | 1.8 mg/kg |  | Death | Death | 46%
14 | C/C=C1\NC(=O)[C@H]([C@@H](C)O)NC(=O)[C@H](CCN)NC(=O)[C@H](CCCCN)NC(=O)[C@H](CC(=O)N[C@@H](Cc2ccccc2)C(=O)OC)NC(=O)[C@@H](CCN)NC(=O)[C@@H](NC(=O)C[C@H](O)CCCCCCCCCCC)COC(=O)[C@H]([C@H](O)CCl)NC(=O)[C@H]([C@H](O)C(=O)O)NC1=O | > 20 µg/mL | 1.25 µg/mL (≈ 0.913 µM) | 1.25 µg/mL (≈ 0.913 µM) |  | > 15 mg/kg |  |  |  |  |  |  |  | 

Source: ChEMBL document CHEMBL1134010, “Syntheses and antifungal activities of novel 3-amido bearing pseudomycin analogues” (Bioorg Med Chem Lett, 2001)
